ChEMBL document CHEMBL1122231, “Synthesis, benzodiazepine receptor binding, and anticonvulsant activity of 2,3-dihydro-3-oxo-5H-pyrido[3,4-b][1,4]benzothiazine-4-carbonitriles” (J Med Chem, 1983)

Experiments:
Mus musculus [1] = assay: Inhibition of pentylenetetrazole (PTZ) induced convulsions in mice at 64 mg/kg after 30 min; 2/10; assay type: functional
[2] = target: GABA-A receptor; anion channel; assay: Inhibition of binding of tritiated 3[H]diazepam radioligand to rat brain homogenates; assay type: tissue-based
Procedure, shortened: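 Rat brain membranes incubated with [3H]diazepam (final 4 μM) and six to eight concentrations of test drug, 30 °C for 10 min, then 4 °C for 20 min. Reactions were stopped by vacuum filtration through glass-fiber filters. Nonspecific binding was defined with 4 μM unlabeled diazepam. IC50 is the concentration giving 50% inhibition of [3H]diazepam binding to membranes.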

Mus musculus [3] = assay: Inhibition of pentylenetetrazole (PTZ) induced convulsions in mice at 64 mg/kg after 60 min; 2/10; assay type: functional
Mus musculus [4] = assay: Inhibition of pentylenetetrazole (PTZ) induced convulsions in mice at 4 mg/kg after 30 min; 1/10; assay type: functional
Mus musculus [5] = assay: Inhibition of pentylenetetrazole (PTZ) induced convulsions in mice at 4 mg/kg after 30 min; 0/10; assay type: functional
Mus musculus [6] = assay: Inhibition of pentylenetetrazole (PTZ) induced convulsions in mice at 64 mg/kg after 30 min; 1/10; assay type: functional
Mus musculus [7] = assay: Inhibition of pentylenetetrazole (PTZ) induced convulsions in mice at 100 mg/kg after 60 min; 2/10; assay type: functional
Mus musculus [8] = assay: Inhibition of pentylenetetrazole (PTZ) induced convulsions in mice at 10 mg/kg after 60 min; 1/10; assay type: functional
Mus musculus [9] = assay: Inhibition of pentylenetetrazole (PTZ) induced convulsions in mice at 64 mg/kg after 30 min; 4/10; assay type: functional
Mus musculus [10] = assay: Minimum effective dose after intraperitoneal administration; assay type: functional; settings: ip, read-out: MED
Mus musculus [11] = assay: Inhibition of pentylenetetrazole (PTZ) induced convulsions in mice at 4 mg/kg after 30 min; assay type: functional; settings: 0.5 h
Mus musculus [12] = assay: Inhibition of pentylenetetrazole (PTZ) induced convulsions in mice at 10 mg/kg after 60 min; 0/10; assay type: functional
Mus musculus [13] = assay: Inhibition of pentylenetetrazole (PTZ) induced convulsions in mice at 64 mg/kg after 60 min; 1/10; assay type: functional
Mus musculus [14] = assay: Inhibition of pentylenetetrazole (PTZ) induced convulsions in mice at 10 mg/kg after 60 min; 3/10; assay type: functional
Mus musculus [15] = assay: Inhibition of pentylenetetrazole (PTZ) induced convulsions in mice at 10 mg/kg after 60 min; assay type: functional; settings: 1 h
Mus musculus [16] = assay: Inhibition of pentylenetetrazole (PTZ) induced convulsions in mice at 100 mg/kg after 60 min; 8/10; assay type: functional
Mus musculus [17] = assay: Inhibition of pentylenetetrazole (PTZ) induced convulsions in mice at 64 mg/kg after 60 min; 0/10; assay type: functional
Mus musculus [18] = assay: Inhibition of pentylenetetrazole (PTZ) induced convulsions in mice at 64 mg/kg after 30 min; 0/10; assay type: functional
Mus musculus [19] = assay: Inhibition of pentylenetetrazole (PTZ) induced convulsions in mice at 64 mg/kg after 30 min; 5/10; assay type: functional
Mus musculus [20] = assay: Inhibition of pentylenetetrazole (PTZ) induced convulsions in mice at 64 mg/kg after 60 min; 10/10; assay type: functional
Mus musculus [21] = assay: Inhibition of pentylenetetrazole (PTZ) induced convulsions in mice at 100 mg/kg after 60 min; 6/10; assay type: functional
Mus musculus [22] = assay: Inhibition of pentylenetetrazole (PTZ) induced convulsions in mice at 4 mg/kg after 30 min; 2/10; assay type: functional
Mus musculus [23] = assay: Inhibition of pentylenetetrazole (PTZ) induced convulsions in mice at 64 mg/kg after 60 min; 7/10; assay type: functional

## N#Cc1c(O)ncc2c1Nc1ccccc1S2(=O)=O
Mus musculus [1]
  No. of mice protected: 2
[2]
  IC50: 11 µM
Mus musculus [3]
  No. of mice protected: 2
Mus musculus [4]
  No. of mice protected: 1

## Cc1nc(O)c(C#N)c2c1Sc1ccccc1N2
Mus musculus [5]
  No. of mice protected: 0
Mus musculus [6]
  No. of mice protected: 1
[2]
  IC50: 1.7 µM
Mus musculus [7]
  No. of mice protected: 2

## N#Cc1c(O)ncc2c1Nc1ccc([N+](=O)[O-])cc1S2
Mus musculus [5]
  No. of mice protected: 0
[2]
  IC50: 0.8 µM
Mus musculus [7]
  No. of mice protected: 2
Mus musculus [8]
  No. of mice protected: 1

## N#Cc1c(O)ncc2c1Nc1ccccc1S2
Mus musculus [9]
  No. of mice protected: 4
Mus musculus [10]
  minimal effective dose: 60 mg/kg
Mus musculus [5]
  No. of mice protected: 0
Mus musculus [11]
  ED50: 62 mg/kg
Mus musculus [12]
  No. of mice protected: 0
Mus musculus [13]
  No. of mice protected: 1
[2]
  IC50: 0.45 µM

## N#Cc1c(O)ncc2c1Nc1cc(Cl)ccc1S2(=O)=O
Mus musculus [1]
  No. of mice protected: 2
[2]
  IC50: 7.6 µM
Mus musculus [4]
  No. of mice protected: 1

## N#Cc1c(O)ncc2c1Nc1ccccc1[S+]2[O-] (stereo unspecified)
Mus musculus [14]
  No. of mice protected: 3
[2]
  IC50: 4.25 µM
Mus musculus [15]
  ED50: 41 mg/kg
Mus musculus [16]
  No. of mice protected: 8

## CN1c2ccccc2Sc2cnc(O)c(C#N)c21
Mus musculus [5]
  No. of mice protected: 0
Mus musculus [17]
  No. of mice protected: 0
[2]
  IC50: 0.314 µM
Mus musculus [18]
  No. of mice protected: 0

## CNC1=Nc2ccc(Cl)cc2C(c2ccccc2)=[N+]([O-])C1 [CHLORDIAZEPOXIDE]
Mus musculus [11]
  ED50: 1.25 mg/kg
[2]
  IC50: 0.442 µM

## N#Cc1c(O)ncc2c1Nc1ccc(Br)cc1S2
Mus musculus [5]
  No. of mice protected: 0
Mus musculus [12]
  No. of mice protected: 0
[2]
  IC50: 8 µM
Mus musculus [7]
  No. of mice protected: 2
Mus musculus [19]
  No. of mice protected: 5

## N#Cc1c(O)ncc2c1Nc1ccc(Cl)cc1S2
[2]
  IC50: 0.32 µM
Mus musculus [7]
  No. of mice protected: 2

## N#Cc1c(O)ncc2c1Nc1cc(Cl)ccc1S2
Mus musculus [11]
  ED50: 26 mg/kg
[2]
  IC50: 0.4 µM
Mus musculus [15]
  ED50: 32 mg/kg
Mus musculus [20]
  No. of mice protected: 10
Mus musculus [8]
  No. of mice protected: 1

## N#Cc1c(O)ncc2c1Nc1ccc(Cl)cc1S2(=O)=O
[2]
  IC50: 0.634 µM
Mus musculus [4]
  No. of mice protected: 1
Mus musculus [19]
  No. of mice protected: 5

## N#Cc1c(O)ncc2c1Nc1cc(Cl)ccc1[S+]2[O-] (stereo unspecified)
Mus musculus [21]
  No. of mice protected: 6
Mus musculus [5]
  No. of mice protected: 0
Mus musculus [12]
  No. of mice protected: 0
Mus musculus [1]
  No. of mice protected: 2
[2]
  IC50: 35 µM

## N#Cc1c(O)ncc2c1Nc1ccc(N)cc1S2
[2]
  IC50: 0.91 µM
Mus musculus [22]
  No. of mice protected: 2
Mus musculus [23]
  No. of mice protected: 7
Mus musculus [19]
  No. of mice protected: 5

## COc1cc2c(cc1OC)Sc1cnc(O)c(C#N)c1N2
[2]
  IC50: 100 µM
Mus musculus [3]
  No. of mice protected: 2
Mus musculus [8]
  No. of mice protected: 1

## Cn1cc2c(c(C#N)c1=O)Nc1ccccc1S2
Mus musculus [5]
  No. of mice protected: 0
Mus musculus [6]
  No. of mice protected: 1
[2]
  IC50: 17 µM
Mus musculus [7]
  No. of mice protected: 2

## CN1c2ccccc2Sc2cn(C)c(=O)c(C#N)c21
Mus musculus [5]
  No. of mice protected: 0
[2]
  IC50: 100 µM
Mus musculus [19]
  No. of mice protected: 5
